Assay outcomes deposited in PubChem by several laboratories.
Hits are enriched below; roughly 2.6% of the tested compounds scored in any of these assays.
PGE2 EP2 inh: human EP2 receptor antagonists, primary screen, TR-FRET cAMP, C6 glioma cells. Prostaglandin E2 receptor EP2 subtype (Homo sapiens), P43116. inhibition, % at 25 µM. hit rate 0.52% among 260,000. C6 glioma cells expressing human EP2; cells stimulated with saturating PGE2. AID 1422, 2008;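 active = percent inhibition above 40 after rounding to a whole number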;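 note: rat C6 glioma host cells with rolipram phosphodiesterase inhibitor present; the protocol text gives 20 µM as final concentration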
Target sequence (P43116 whole entry, looked up): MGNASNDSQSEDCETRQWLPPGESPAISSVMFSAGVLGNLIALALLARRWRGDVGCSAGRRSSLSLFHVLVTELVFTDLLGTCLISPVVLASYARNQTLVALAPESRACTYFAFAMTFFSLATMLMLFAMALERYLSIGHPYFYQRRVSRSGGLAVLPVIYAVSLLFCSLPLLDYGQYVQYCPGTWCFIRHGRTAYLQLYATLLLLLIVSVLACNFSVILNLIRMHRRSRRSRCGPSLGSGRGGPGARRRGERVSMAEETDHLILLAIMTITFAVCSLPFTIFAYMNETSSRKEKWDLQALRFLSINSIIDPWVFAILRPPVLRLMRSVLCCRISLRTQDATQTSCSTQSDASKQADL
EP2 mod: EP2 receptor modulators, cAMP readout, primary screen, cell-based, HTRF cAMP, PGE2 stimulation; Prostaglandin E2 receptor EP2 subtype (Homo sapiens), P43116; EP2-expressing cells, cAMP HTRF FRET, PGE2 co-stimulation; induction, % at 25 µM; hit rate 0.83% among 260,000;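 active = compounds whose cAMP rise, as percent of the full-agonist control response, exceeds 60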;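 note: rat C6 glioma line stably carrying human EP2 under a CMV promoter; the protocol text gives 20 µM as final concentration; 100% = response of wells given 1 µM PGE2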
Granule exo inh: LAMP-1 surface exposure blockers, TALL-104 cells – cell-based, flow cytometry, MLPCN library, primary screen; TALL-104 LAMP-1 surface exposure; cells stimulated with thapsigargin and PMA; hit rate 0.66% among 360,000; inhibition, % at 10 µM;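 active = inhibition above about 55%, limit read from the data; inconclusive = no clear call, values can overlap the other calls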
MC4R ag barr: MC4R agonists recruiting beta-arrestin, primary screen, cell-based, luminescence, agonist arm of biased-ligand search; Melanocortin receptor 4 (Homo sapiens), P32245; U2OS MC4R beta-arrestin complementation; percent of melanotan II response, DMSO zero; activation, % at 8.9 µM; hit rate 0.98% among 360,000; AID 540308, 2011;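 active = activation above a per-plate cutoff, the mean activation of sample wells on that plate plus 3 SD, cut at about 8% in these data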
Target sequence (P32245 whole entry, looked up): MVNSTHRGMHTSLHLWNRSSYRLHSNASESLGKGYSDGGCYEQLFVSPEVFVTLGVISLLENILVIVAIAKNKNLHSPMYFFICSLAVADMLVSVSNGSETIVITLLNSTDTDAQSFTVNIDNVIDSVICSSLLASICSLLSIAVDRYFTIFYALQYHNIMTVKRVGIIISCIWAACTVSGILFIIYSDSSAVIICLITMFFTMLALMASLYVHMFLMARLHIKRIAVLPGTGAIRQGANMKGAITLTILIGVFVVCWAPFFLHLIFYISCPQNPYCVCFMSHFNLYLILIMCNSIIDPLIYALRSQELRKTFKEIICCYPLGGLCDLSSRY
MC4R antagonist: MC4R antagonists of cAMP signaling, primary screen, cell-based, TR-FRET, antagonist arm of biased-ligand search; Melanocortin receptor 4 (Homo sapiens), P32245; MC4R-expressing cells, MTII-stimulated cAMP, LANCE TR-FRET; inhibition, % at 6.5 µM; hit rate 0.48% among 360,000;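 active = inhibition above its plate's cutoff, the mean of tested wells on that plate plus 3 SD, cut at about 29% in these data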;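 note: 0% = Melanotan II alone and 100% = Melanotan II plus saturating MCL0020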
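Material: human MC4R-expressing U2OS cells. Probe or stimulus: Melanotan II challenge. Dosing: 6.5 µM single dose. Times: 30-min compound, 1-h challenge, 1-h detection, room temperature. Technique: TR-FRET with Eu-cAMP and labeled anti-cAMP, 671 nm. Replication: singlicate.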
T cell HTS: modulators of CD8 T cell-vesicle binding, primary screen, mouse 2C CD8+ T cells, flow cytometry; 2C CD8+ T cell-vesicle binding; active compounds read low; response (vesicle binding), % at 7 µM; hit rate 0.068% among 330,000; AID 2052, 2009;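 active = response, share of CD8 T cells binding vesicles, and their 90th percentile fluorescence all below set limits, cut at about 80% in these data, passing the limit was not always enough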;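 note: values below 100% mean blocked vesicle binding to the CD8+ T cells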
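Assay system – 2C mouse CD8+ T cells · Also added – QL9-loaded Drosophila micro-vesicles · Timing – Cell–vesicle co-incubation 1.5 h at 37 °C, staining 20 min on ice · Signal – flow cytometry of vesicle-bound cells · Measure – percent CD8+ FL2 mean versus row control · Controls – Peptide-free naked vesicles (low) and QL9 vesicles with 0.7% DMSO vehicle (high)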
EP2 cAMP induct: cAMP induction in EP2, EP4, beta2-AR and parental cells, confirmation, counter-screen for EP2 modulator project, cell-based, five parallel assays, C6 glioma, HEK293 | shares compounds with EP2 mod | cAMP HTRF induction; plus low (about EC15) PGE2 agonist | calls only at 20 µM (by protocol) | hit rate 47% among 1,300 | AID 1080, 2008;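 active = cAMP induction above 50% in the main assay while under 30% in all four parallel counter assays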;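 note: rat C6 glioma cells stably expressing human EP2 receptor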
cAMP nonselect: nonselective cAMP signaling inhibitors, parental cells, counter-screen for MC4R biased antagonist project, cell-based, TR-FRET, U2OS, forskolin, triplicate; hit rate 26% among 1,600; LANCE TR-FRET; AID 602193, 2012; inhibition, % at 6.5 µM; shares compounds with MC4R antagonist;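 active = mean inhibition over triplicates above the low-control well mean plus 3 SD, set per campaign, cut at about 13% in these data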;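 note: signal is single emission at 671 nm which falls as cellular cAMP rises; 0% = forskolin-stimulated wells and 100% = buffer without forskolin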
MC4R antag conf: MC4R cAMP antagonists, retest, confirmation, cell-based, TR-FRET. shares compounds with MC4R antagonist. MC4R-expressing cells, MTII-stimulated cAMP. inhibition, % at 6.5 µM. hit rate 27% among 1,600. AID 602195, 2012; in the data active = inhibition above about 29%;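 note: 0% = agonist stimulated wells alone and 100% = agonist stimulated wells plus saturating reference antagonist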
* = called active by the depositor; i = inactive; ? = inconclusive; · = no result given; + = active, no number; ! = not active in a repeat.

SMILES	PGE2 EP2 inh	EP2 mod	Granule exo inh	MC4R ag barr	MC4R antagonist	T cell HTS	EP2 cAMP induct	cAMP nonselect	MC4R antag conf
CN(C)c1ccc(NC(=O)c2ccc3c(c2)OCO3)cc1	4.4	-8.3	·	·	·	·	·	·	·
Cc1ccccc1C(=O)Nc1ccccc1N1CCCCC1	6.6	60.3	-2.3	7.9	34.8*	231.8	+	0.7	-1.5
Cc1ccc(NC(=O)C2CC(=O)n3cnnc3N2)cc1Cl (configuration not stated)	17.1	2.2	·	·	·	·	·	·	·
COC(=O)C1CN(C(=O)C(C)Oc2cc(C)ccc2C(C)C)c2ccccc2O1 (configuration not stated)	·	·	39.6	-2.0	6.1	·	·	·	·
CNC(=O)NC(=O)CSc1nc(-c2cccs2)c(C#N)c(=O)[nH]1	16.0	79.3*	-0.3	-0.8	121.3*	·	i	86.7*	153.5*
Cc1ccccc1NCc1ccccc1O	6.6	-21.2	-7.9	0.1	2.6	i	·	·	·
CC(=O)Nc1ccc(-c2csc(N/N=C\c3ccncc3)n2)cc1	10.6	-28.0	6.9	-2.7	-5.8	226.7	·	·	·
OCCCNc1nc(-c2ccc(Cl)cc2)nc2ccccc12	·	·	19.2	-2.5	3.0	202.8	·	·	·
c1ccc(CNc2ncnc3scc(-c4cccs4)c23)nc1	10.3	-28.2	48.2	2.4	0.6	136.9	·	·	·
O=C(CSc1nc2c(cnn2-c2cccc(Cl)c2)c(=O)[nH]1)NCC1CCCO1 (configuration not stated)	·	·	0.1	-3.1	0.7	289.6	·	·	·
CC(C)c1ccc(OCC(=O)NC(=S)Nc2ccc3c4c(cccc24)CC3)cc1	20.4	66.0*	0.1	-0.5	38.1*	521.3	i	19.9*	37.1*
Cc1cc(C)c(C)c(Cn2c(CO)nc3ccccc32)c1C	4.9	80.4*	-0.6	1.6	5.5	126.1	+	·	·
NC(Cc1ccc2nonc2c1)C(=O)O (configuration not stated)	8.2	27.4	-2.1	-1.0	-4.9	317.3	·	·	·
O=C(CC1CCCC1)Nc1cc(C(F)(F)F)ccc1-n1cncn1	·	·	-14.1	0.5	-0.7	176.9	·	·	·
Oc1c(Cl)cc(Cl)cc1Sc1cc(Cl)cc(Cl)c1O	21.2	76.3*!	·	·	·	33.2	i	·	·
CC(C)O/C(=N\S(=O)(=O)c1ccc(Cl)cc1)c1ccccc1	6.0	38.9	-0.9	-0.6	0.5	403.5	·	·	·
COc1ccc(-n2c(-c3cccc(OC)c3)nc(=S)c3c2CCCC3)cc1	17.8	77.0*	3.4	-0.9	30.9*	312.9	i	16.8*	32.5*
CCOc1ccc(-n2nc3c(=S)[nH]nc(C)c3c2C)cc1	20.8	65.5*	-11.1	-1.0	92.0*	177.0	i	55.4*	106.9*
Cc1onc(-c2ccccc2)c1C(=O)N(Cc1ccco1)Cc1cccs1	8.8	97.9*	0.1	-2.9	0.3	·	+	·	·
CC1=Nc2ccccc2/C1=C/c1sc(=S)n(-c2cccc(C(=O)O)c2)c1O	7.2	71.2*	11.8	5.0	-3.9	·	+	·	·
CCC(c1nnnn1C1CCCC1)N(Cc1ccc(C)cc1)Cc1cc2ccc(C)cc2[nH]c1=O (configuration not stated)	6.3	27.3	·	·	·	·	·	·	·
CCOC(=O)c1c(-c2ccc(C)cc2)csc1NC(=O)CCN1CCOCC1	5.5	89.8*	-2.9	0.9	1.9	304.8	+	·	·
Clc1cc2c(nn1)Nc1ccccc1S2	19.4	-15.8	0.8	3.7	-25.6	223.6	·	·	·
CC(C)Sc1cc(N2CCOCC2)nc(-c2ccc(Cl)cc2)n1	10.2	82.2*	3.2	-0.2	-0.2	238.8	i	·	·
Cc1cccc(OC(=O)c2sc(Cl)nc2C)c1	13.3	67.7*	-4.8	-2.2	31.6*	469.2	i	13.9*	32.0*
SMILES	PGE2 EP2 inh	EP2 mod	Granule exo inh	MC4R ag barr	MC4R antagonist	T cell HTS	EP2 cAMP induct	cAMP nonselect	MC4R antag conf
CCOC(=O)c1nnn(-c2nonc2N)c1CN(C)C1CCCCC1	11.9	12.6	-0.3	3.0	14.2	485.8	·	·	·
O=C(O)c1ccc(S(=O)(=O)N2CCCc3ccccc32)cc1	·	·	-0.5	-2.2	3.9	69.0	·	·	·
COc1ccc(NC(=O)c2ccc3c(c2)C(=O)N(Cc2cccnc2)C3=O)cc1	13.5	-22.1	-4.2	-0.1	4.6	451.8	·	·	·
Cc1cccc(C)c1N1CCN(CCn2c(=S)[nH]c3ccccc3c2=O)CC1	·	·	2.5	0.4	-1.6	176.4	·	·	·
N#Cc1c(-c2cccs2)nc(SCc2ccc(Cl)cc2)[nH]c1=O	19.1	75.1*	2.4	-0.4	57.7*	·	i	42.6*	79.6*
CCN(c1ccccc1)S(=O)(=O)c1ccc(Cl)c(NC(=O)CSc2nc(N)cc(=O)[nH]2)c1	·	·	-5.9	-0.3	8.6	·	·	·	·
Cc1c(N=C2N=C(NC(=O)c3cccs3)c3ccccc32)c(=O)n(-c2ccccc2)n1C	11.8	22.1	-1.1	-1.2	-7.2	215.0	·	·	·
S=c1nc[nH]c2c1[nH]c1ccccc12	13.9	82.7*	-6.0	-3.0	49.0*	343.0	i	3.8	16.9
Cc1ccc(-c2cc3ccccc3nc2N2CCOCC2)cc1	6.0	73.3*	2.2	1.8	34.1*	99.9	i	-1.3	-3.0
O=C(COc1ccccc1)N1CCN(C(=O)c2ccccc2F)CC1	·	·	-10.5	-1.9	5.7	140.4	·	·	·
COc1cccc(OCC(=O)Nc2ccccc2-c2ccccc2)c1	12.7	70.4*	2.4	1.6	-7.3	230.4	+	·	·
